According to ChEMBL document CHEMBL1125904, “Synthesis and anthelmintic activity of 3'-benzoylurea derivatives of 6-phenyl-2,3,5,6-tetrahydroimidazo[2,1-b]thiazole” (1991):

What was measured:
Type in all cases: functional
[1] = test system: Heligmosomoides polygyrus; assay: Anthelmintic activity ( in Vivo ) in mouse, as percentage reduction of Nematospiroides dubius at 125 PPM
How it was run: (§1)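 Mice infected by oral gavage with 35-40 N. dubius L3 larvae plus 5000 H. nana eggs each. From 24 h post-infection, groups of four fed compound ad lib in powdered lab chow (31-1000 ppm) for 18 days. Killed on day 19; N. dubius counted in duodenum under dissecting microscope. Percent reduction computed from mean worm counts, treated vs untreated control.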

[2] = test system: Heligmosomoides polygyrus; assay: Anthelmintic activity ( in Vivo ) in mouse, as percentage reduction of Nematospiroides dubius at 500 PPM; how it was run: as §1
Ovis aries [3] = assay: Anthelmintic activity (in Vivo)in sheep as percentage reduction versus control (by administration of benzimidazole-susceptible L3 larvae of Ostertagia circumcincta intraruminally)at 15 mg/kg po
How it was run: (§2)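 Sheep on lucerne/oaten chaff were infected intraruminally on day 0 with benzimidazole-susceptible L3 larvae (H. contortus 6000, O. circumcincta 8000, T. colubriformis 8000). They were allocated on day-27 faecal egg counts and weight (n = 4-7). A single intraruminal dose in 0.5% Na CMC/0.9% saline was given on day 28, with an untreated control per assay. On day 35, adult worms in abomasum and small intestine were counted as % reduction vs control.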

Ovis aries [4] = assay: Anthelmintic activity (in Vivo)in sheep as percentage reduction versus control (by administration of benzimidazole-susceptible L3 larvae of Trichostrongylus colubriformis intraruminally) at 10 mg/kg po; how it was run: as §2
Ovis aries [5] = assay: Anthelmintic activity (in Vivo)in sheep as percentage reduction versus control (by administration of benzimidazole-susceptible L3 larvae of Haemonchus contortus intraruminally)at 10 mg/kg po; how it was run: as §2
Ovis aries [6] = assay: Anthelmintic activity (in Vivo)in sheep as percentage reduction versus control (by administration of benzimidazole-susceptible L3 larvae of Ostertagia circumcincta intraruminally)at 5 mg/kg po; how it was run: as §2
Ovis aries [7] = assay: Anthelmintic activity (in Vivo)in sheep as percentage reduction versus control (by administration of benzimidazole-susceptible L3 larvae of Haemonchus contortus intraruminally)at 15 mg/kg po; how it was run: as §2
Ovis aries [8] = assay: Anthelmintic activity (in Vivo)in sheep as percentage reduction versus control (by administration of benzimidazole-susceptible L3 larvae of Haemonchus contortus intraruminally)at 5 mg/kg po; how it was run: as §2
Ovis aries [9] = assay: Anthelmintic activity (in Vivo)in sheep as percentage reduction versus control (by administration of benzimidazole-susceptible L3 larvae of Trichostrongylus colubriformis intraruminally) at 15 mg/kg po; how it was run: as §2
[10] = test system: Heligmosomoides polygyrus; assay: Anthelmintic activity ( in Vivo ) in mouse, as percentage reduction of Nematospiroides dubius at 62 PPM; how it was run: as §1
[11] = test system: Heligmosomoides polygyrus; assay: Anthelmintic activity ( in Vivo ) in mouse, as percentage reduction of Nematospiroides dubius at 250 PPM; how it was run: as §1
Ovis aries [12] = assay: Anthelmintic activity (in Vivo)in sheep as percentage reduction versus control (by administration of benzimidazole-susceptible L3 larvae of Ostertagia circumcincta intraruminally)at 10 mg/kg po; how it was run: as §2
Ovis aries [13] = assay: Anthelmintic activity (in Vivo)in sheep as percentage reduction versus control (by administration of benzimidazole-susceptible L3 larvae of Trichostrongylus colubriformis intraruminally) at 5 mg/kg po; how it was run: as §2
Ovis aries [14] = assay: Anthelmintic activity (in Vivo)in sheep as percentage reduction versus control (by administration of benzimidazole-susceptible L3 larvae of T colubriformis intraruminally) at 5 mg/kg po; how it was run: as §2
Ovis aries [15] = assay: Anthelmintic activity (in Vivo)in sheep as percentage reduction versus control (by administration of benzimidazole-susceptible L3 larvae of H contortus intraruminally)at 10 mg/kg po; how it was run: as §2
Ovis aries [16] = assay: Anthelmintic activity (in Vivo)in sheep as percentage reduction versus control (by administration of benzimidazole-susceptible L3 larvae of H contortus intraruminally)at 5 mg/kg po; how it was run: as §2
Ovis aries [17] = assay: Anthelmintic activity (in Vivo)in sheep as percentage reduction versus control (by administration of benzimidazole-susceptible L3 larvae of O circumcincta intraruminally)at 5 mg/kg po; how it was run: as §2
Ovis aries [18] = assay: Anthelmintic activity (in Vivo)in sheep as percentage reduction versus control (by administration of benzimidazole-susceptible L3 larvae of O circumcincta intraruminally)at 10 mg/kg po; how it was run: as §2
Ovis aries [19] = assay: Anthelmintic activity (in Vivo)in sheep as percentage reduction versus control (by administration of benzimidazole-susceptible L3 larvae of T colubriformis intraruminally) at 10 mg/kg po; how it was run: as §2
[20] = test system: Heligmosomoides polygyrus; assay: Anthelmintic activity ( in Vivo ) in mouse, as percentage reduction of Nematospiroides dubius at 1000 PPM; how it was run: as §1
Ovis aries [21] = assay: Anthelmintic activity (in Vivo)in sheep as percentage reduction versus control (by administration of […] L3 larvae of Trichostrongylus colubriformis intraruminally) at 30 mg/kg po (Benzimidazole resistant strain)
How it was run: (§3)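 Sheep fed lucerne/oaten chaff were infected intraruminally with L3 larvae of a drug-resistant strain (benzimidazole-resistant; for O. circumcincta, benzimidazole-, levamisole- and morantel-resistant). They were grouped by faecal egg counts (n = 4-7) and dosed once intraruminally on day 28 in 0.5% Na CMC/saline. Adult worms were counted on day 35 as % reduction vs untreated control.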

Ovis aries [22] = assay: Anthelmintic activity (in Vivo)in sheep as percentage reduction versus control (by administration of benzimidazole-susceptible L3 larvae of Haemonchus contortus intraruminally)at 30 mg/kg po; how it was run: as §2
Ovis aries [23] = assay: Anthelmintic activity (in Vivo)in sheep as percentage reduction versus control (by administration of benzimidazole-susceptible L3 larvae of Trichostrongylus colubriformis intraruminally) at 30 mg/kg po; how it was run: as §2
Ovis aries [24] = assay: Anthelmintic activity (in Vivo)in sheep as percentage reduction versus control (by administration of benzimidazole-susceptible L3 larvae of Ostertagia circumcincta intraruminally)at 30 mg/kg po; how it was run: as §2
Ovis aries [25] = assay: Anthelmintic activity (in Vivo) in sheep as percentage reduction versus control (by administration of […] L3 larvae of Ostertagia circumcincta intraruminally)at 30 mg/kg po (Benzimidazole, levamisole and morantel resistant strain); how it was run: as §3
Ovis aries [26] = assay: Anthelmintic activity (in Vivo)in sheep as percentage reduction versus control (by administration of […] L3 larvae of Haemonchus contortus intraruminally)at 30 mg/kg po (Benzimidazole resistant strain); how it was run: as §3
[27] = test system: Heligmosomoides polygyrus; assay: Anthelmintic activity ( in Vivo ) in mouse, as percentage reduction of Nematospiroides dubius at 31 PPM; how it was run: as §1
Ovis aries [28] = assay: Anthelmintic activity (in Vivo)in sheep as percentage reduction versus control (by administration of benzimidazole-susceptible L3 larvae of Ostertagia circumcincta intraruminally)at 10.9 mg/kg po; how it was run: as §2
Ovis aries [29] = assay: Anthelmintic activity (in Vivo)in sheep as percentage reduction versus control (by administration of benzimidazole-susceptible L3 larvae of Trichostrongylus colubriformis intraruminally) at 16.4 mg/kg po; how it was run: as §2
Ovis aries [30] = assay: Anthelmintic activity (in Vivo)in sheep as percentage reduction versus control (by administration of benzimidazole-susceptible L3 larvae of Haemonchus contortus intraruminally)at 16.4 mg/kg po; how it was run: as §2
Ovis aries [31] = assay: Anthelmintic activity (in Vivo)in sheep as percentage reduction versus control (by administration of benzimidazole-susceptible L3 larvae of Haemonchus contortus intraruminally)at 10.9 mg/kg po; how it was run: as §2
Ovis aries [32] = assay: Anthelmintic activity (in Vivo)in sheep as percentage reduction versus control (by administration of benzimidazole-susceptible L3 larvae of Trichostrongylus colubriformis intraruminally) at 10.9 mg/kg po; how it was run: as §2
Ovis aries [33] = assay: Anthelmintic activity (in Vivo)in sheep as percentage reduction versus control (by administration of benzimidazole-susceptible L3 larvae of Ostertagia circumcincta intraruminally)at 16.4 mg/kg po; how it was run: as §2

| Structure (SMILES) | Reduction [1] [%] | Reduction [2] [%] | Reduction [10] [%] | Reduction [11] [%] | also measured |
| --- | --- | --- | --- | --- | --- |
| O=C(NC(=O)c1c(F)cccc1F)Nc1cccc([C@H]2CN3CCSC3=N2)c1 | 26 | 100 | 0 | 100 | Reduction (Ovis aries [3]): 74%; Reduction (Ovis aries [4]): 96%; Reduction (Ovis aries [5]): 90%; Reduction (Ovis aries [6]): 56%; Reduction (Ovis aries [7]): 86%; Reduction (Ovis aries [8]): 74%; Reduction (Ovis aries [9]): 98%; Reduction (Ovis aries [12]): 64%; Reduction (Ovis aries [13]): 75% |
| O=C(NC(=O)c1ccc(C(F)(F)F)cc1)Nc1cccc([C@H]2CN3CCSC3=N2)c1 | 0 |  |  | 43 | Reduction (Ovis aries [14]): 15%; Reduction (Ovis aries [15]): 59%; Reduction (Ovis aries [16]): 27%; Reduction (Ovis aries [17]): 33%; Reduction (Ovis aries [18]): 29%; Reduction (Ovis aries [19]): 40% |
| CC(C)(C)c1ccc(C(=O)NC(=O)Nc2cccc(C3CN4CCSC4=N3)c2)cc1 (centres undefined) |  |  |  | 0 |  |
| O=C(NC(=O)c1ccc(C(=O)c2ccccc2)cc1)Nc1cccc(C2CN3CCSC3=N2)c1 (centres undefined) |  |  |  | 0 | Reduction [20]: 100% |
| O=C(NC(=O)c1ccc([N+](=O)[O-])cc1)Nc1cccc(C2CN3CCSC3=N2)c1 (centres undefined) |  |  |  |  | Reduction [20]: 0% |
| O=C(NC(=O)c1ccc(OC(F)(F)F)cc1)Nc1cccc(C2CN3CCSC3=N2)c1 (centres undefined) |  |  |  | 0 |  |
| O=C(NC(=O)c1ccc(F)cc1)Nc1cccc(C2CN3CCSC3=N2)c1 (centres undefined) |  | 43 |  | 0 |  |
| O=C(NC(=O)c1cccc([N+](=O)[O-])c1)Nc1cccc(C2CN3CCSC3=N2)c1 (centres undefined) |  |  |  | 0 |  |
| O=C(NC(=O)c1ccc(I)cc1)Nc1cccc(C2CN3CCSC3=N2)c1 (centres undefined) |  |  |  | 0 |  |
| COc1ccc(C(=O)NC(=O)Nc2cccc(C3CN4CCSC4=N3)c2)cc1 (centres undefined) |  |  |  |  | Reduction [20]: 0% |
| O=C(NC(=O)c1c(F)cccc1F)Nc1cccc(C2CN3CCSC3=N2)c1 (centres undefined) | 76 | 100 | 0 | 100 | Reduction (Ovis aries [3]): 75%; Reduction (Ovis aries [21]): 92%; Reduction (Ovis aries [22]): 98%; Reduction (Ovis aries [7]): 92%; Reduction (Ovis aries [9]): 100%; Reduction (Ovis aries [23]): 99%; Reduction (Ovis aries [24]): 93%; Reduction (Ovis aries [25]): 55%; Reduction (Ovis aries [26]): 100% |
| O=C(NC(=O)c1ccccc1Cl)Nc1cccc(C2CN3CCSC3=N2)c1 (centres undefined) | 56 |  | 0 | 100 |  |
| COc1ccccc1C(=O)NC(=O)Nc1cccc(C2CN3CCSC3=N2)c1 (centres undefined) |  |  |  | 0 |  |
| O=C(NC(=O)c1ccccc1[N+](=O)[O-])Nc1cccc(C2CN3CCSC3=N2)c1 (centres undefined) |  | 0 |  |  |  |
| O=C(NC(=O)c1ccc(C(F)(F)F)cc1)Nc1cccc(C2CN3CCSC3=N2)c1 (centres undefined) | 96 | 100 | 43 | 100 | Reduction [27]: 0% |
| O=C(NC(=O)c1ccccc1F)Nc1cccc(C2CN3CCSC3=N2)c1 (centres undefined) | 95 |  | 40 |  | Reduction [27]: 0% |
| O=C(NC(=O)c1c(Cl)cccc1Cl)Nc1cccc(C2CN3CCSC3=N2)c1 (centres undefined) |  | 0 |  |  | Reduction [20]: 56% |
| N#Cc1ccc(C(=O)NC(=O)Nc2cccc(C3CN4CCSC4=N3)c2)cc1 (centres undefined) |  |  |  | 0 |  |
| O=C(NC(=O)c1ccccc1)Nc1cccc(C2CN3CCSC3=N2)c1 (centres undefined) |  | 0 |  |  | Reduction [20]: 59% |
| O=C(NC(=O)c1cc(F)cc(F)c1)Nc1cccc(C2CN3CCSC3=N2)c1 (centres undefined) |  | 0 |  |  |  |
| O=C(NC(=O)c1ccc(Cl)cc1)Nc1cccc(C2CN3CCSC3=N2)c1 (centres undefined) |  | 0 |  |  |  |
| Cl.O=C(NC(=O)c1c(F)cccc1F)Nc1cccc(C2CN3CCSC3=N2)c1 (centres undefined) |  |  |  |  | Reduction (Ovis aries [28]): 52%; Reduction (Ovis aries [29]): 99%; Reduction (Ovis aries [30]): 78%; Reduction (Ovis aries [31]): 64%; Reduction (Ovis aries [32]): 93%; Reduction (Ovis aries [33]): 82% |
| c1ccc([C@H]2CN3CCSC3=N2)cc1 [LEVAMISOLE] |  | 100 | 100 |  | Reduction [27]: 60% |
| COC(=O)Nc1nc2cc([S+]([O-])c3ccccc3)ccc2[nH]1 (centres undefined) [OXFENDAZOLE] | 100 |  | 100 |  | Reduction [27]: 100% |
| c1ccc(C2CN3CCSC3=N2)cc1 (centres undefined) [TETRAMISOLE] | 100 | 100 | 0 |  |  |
